Experimental data as given in ChEMBL document CHEMBL1151817, “Steroids from an Australian sponge Psammoclema sp” (J Nat Prod, 2009).
pIC50: −log10 of the molar value. Activity calls are given as the source filed them. The rule behind the calls is not given here.

What was measured:
Ovis aries = species on record: Ovis aries; experiment: (§1) Inhibition of dynamin 1 GTPase activity in sheep brain peripheral membrane by microplate spectrophotometry; type: cell membranes
In short: (§2)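 Sheep brain dynamin I, affinity-purified on GST-Amph2-SH3, used at 20 nM. Sample preincubated 12 min at 37 °C with 0.3 mM GTP in Tris pH 7.5 buffer containing Mg2+, Tween 80 and protease inhibitors. Enzyme then added; 30 min at 37 °C with shaking; phosphatidylserine liposome stimulation. Stopped with EDTA; malachite green phosphate readout at 650 nm against phosphate standard curve.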

HT-29 = experiment: Cytotoxicity against human HT-29 cells after 72 hrs by MTT assay; type: functional; settings: HT-29, 72 h
In short: (§3)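 ATCC lines grown in DMEM with 10% FBS, glutamine, antibiotics, 37 °C, 5% CO2; 2000–3000 cells/well plated, compound added 24 h later during log growth. Eight concentrations, 0.25–50 μM (from 20 mM DMSO stock), 72 h exposure; MTT absorbance at 540 nm. GI50 = concentration giving 50% growth inhibition versus untreated cells; duplicate wells, two separate experiments.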

MCF7 = experiment: Cytotoxicity against human MCF7 cells after 72 hrs by MTT assay; type: functional; settings: MCF7, 72 h; in short: as §3
A2780 = experiment: Cytotoxicity against human A2780 cells after 72 hrs by MTT assay; type: functional; settings: A2780, 72 h; in short: as §3
DU-145 = experiment: Cytotoxicity against human DU145 cells after 72 hrs by MTT assay; type: functional; settings: DU-145, 72 h; in short: as §3
[1] = as §1; type: cell membranes, Ovis aries; in short: as §2

CC(C)C(C)/C=C/C(C)C1C(O)CC2C3CCC4CC(O)CCC4(C)C3CC(O)C21C (stereo not given)
Activity (Ovis aries): inactive
GI50 (HT-29): 7 µM
GI50 (MCF7): 17 µM
GI50 (A2780): 10 µM
GI50 (DU-145): 27 µM

CC(C)CCCC(C)C1C(O)CC2C3CCC4CC(O)CCC4(C)C3CC(O)C21C (stereo not given)
Activity (Ovis aries): inactive
GI50 (HT-29): 5 µM
GI50 (MCF7): 5.5 µM
GI50 (A2780): 5.4 µM
GI50 (DU-145): 6.7 µM

C=C(C)C(CC)CCC(C)C1C(O)CC2C3CCC4CC(O)CCC4(C)C3CC(O)C21C (stereo not given)
pIC50 [1]: < 3.52
GI50 (HT-29): 7.1 µM
GI50 (MCF7): 10 µM
GI50 (A2780): 11 µM
GI50 (DU-145): 13 µM

C=C(CCC(C)C1C(O)CC2C3CCC4CC(O)CCC4(C)C3CC(O)C21C)C(C)C (stereo not given)
Activity (Ovis aries): inactive
GI50 (HT-29): 18 µM
GI50 (MCF7): 18 µM
GI50 (A2780): 19 µM
GI50 (DU-145): 27 µM
